Activity calls are given as the source filed them. No cut-off for these calls is given here.
Experiments:
[1] = tested on: CCRF-CEM; assay: Induction of cell cycle arrest in human CCRF-CEM cells assessed as downregulation of Cyclin A expression at 5 times IC50 incubated for 24 hrs by Western blotting analysis; assay type: functional, cell-based
How it was run: (§1)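 30 µg protein per lane on SDS-PAGE, transferred to nitrocellulose, blocked in 5 % BSA/TBS-Tween. Primary antibodies overnight at 4 °C (Akt, P-Akt Ser473, STAT-3, caspase-3, PARP, cyclin D, cyclin A, Bcl-xL, Bak, Bid, Bim), then HRP secondary and ECL detection. GAPDH as loading control.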

[2] = tested on: CCRF-CEM; assay: Induction of apoptosis in human CCRF-CEM cells assessed as late apoptotic cells at 1 times IC50 incubated for 24 hrs by Annexin V-FITC and PI staining based flow cytometric analysis (reference value: 0.4 %); assay type: functional
How it was run: (§2)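 Washed in Ca2+-containing binding buffer, then stained 15 min at room temperature in the dark with Annexin V-FITC and propidium iodide (PI at half the kit-recommended level). Read at once by flow cytometry with a 488 nm laser, ≥10,000 cells. Debris excluded; quadrants viable, early apoptotic, late apoptotic/necrotic, necrotic. Three independent experiments.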

[3] = Stability in human plasma assessed as compound remaining at 2 uM incubated for 30 mins by RF-MS analysis; assay type: ADME, cell-free; settings: read-out: Stability
How it was run: (§3)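 Human plasma stability, plasma protein binding and liver microsome stability, each run in triplicate. Error deviations below 10 %.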

[4] = tested on: CCRF-CEM; assay: Induction of cell cycle arrest in human CCRF-CEM cells assessed as downregulation of AKT phosphorylation at 1 times IC50 incubated for 24 hrs by Western blotting analysis; assay type: functional, cell-based; how it was run: as §1
[5] = tested on: CCRF-CEM; assay: Induction of cell cycle arrest in human CCRF-CEM cells assessed as downregulation of total STAT3 expression at 5 times IC50 incubated for 24 hrs by Western blotting analysis; assay type: functional, cell-based; how it was run: as §1
[6] = tested on: CCRF-CEM; assay: Induction of apoptosis in human CCRF-CEM cells assessed as upregulation of BID expression at 1 to 5 times IC50 incubated for 24 hrs by Western blotting analysis; assay type: functional, cell-based; how it was run: as §1
[7] = tested on: CCRF-CEM; assay: Induction of apoptosis in human CCRF-CEM cells assessed as early apoptotic cells at 5 times IC50 incubated for 24 hrs by Annexin V-FITC and PI staining based flow cytometric analysis (reference value: 2.1 %); assay type: functional; how it was run: as §2
[8] = tested on: CCRF-CEM; assay: Induction of apoptosis in human CCRF-CEM cells assessed as downregulation of BCL-XL expression at 5 times IC50 incubated for 24 hrs by Western blotting analysis; assay type: functional, cell-based; how it was run: as §1
[9] = tested on: CCRF-CEM; assay: Induction of cell cycle arrest in human CCRF-CEM cells assessed as downregulation of AKT phosphorylation at 5 times IC50 incubated for 24 hrs by Western blotting analysis; assay type: functional, cell-based; how it was run: as §1
[10] = tested on: CCRF-CEM; assay: Inhibition of DNA synthesis in human CCRF-CEM cells at 5 times IC50 incubated for 24 hrs by BrdU incorporation based flow cytometry; assay type: functional
How it was run: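 Fixed in ice-cold 70 % ethanol, DNA denatured in 2 M HCl for 30 min, neutralised with borax. Stained with anti-BrdU plus FITC secondary, then PI/RNase A for 1 h. Flow cytometry; % BrdU-positive cells.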

[11] = tested on: CCRF-CEM; assay: Induction of apoptosis in human CCRF-CEM cells assessed as late apoptotic cells at 5 times IC50 incubated for 24 hrs by Annexin V-FITC and PI staining based flow cytometric analysis (reference value: 0.4 %); assay type: functional; how it was run: as §2
[12] = Stability in human plasma assessed as compound remaining at 2 uM incubated for 60 mins by RF-MS analysis; assay type: ADME, cell-free; settings: read-out: Stability; how it was run: as §3

remaining at 0.5 h, 2 µM [3]: 91% | remaining at 1 h, 2 µM [12]: 92%
SMILES: CC(=O)O[C@H]1CC[C@]2(C)[C@H]3CC[C@@H]4[C@H]5[C@H](c6cc7c(c(-c8ccccc8)c6)C(=O)N(c6cc[nH]n6)C7=O)CC[C@]5(C(=O)O)CC[C@@]4(C)[C@]3(C)CC[C@H]2C1(C)C
Activity [1]: Active | Activity [2]: 2.4% | Activity [4]: Active | Activity [5]: Active | Activity [6]: Active | Activity [7]: 7.9% | Activity [8]: Active | Activity [9]: Active | inhibition (INH) [10]: 9.9% | Activity [11]: 5.5%

— ChEMBL document CHEMBL6078712, “Triterpenoid phthalimides as selective anti-cancer agents targeting mitochondrial apoptosis” (Eur J Med Chem, 2025)
